In ChEMBL document CHEMBL1777751, “Virtual screening and further development of novel ALK inhibitors” (Bioorg Med Chem, 2011):

Experiments:
[1] = target: T1, ALK tyrosine kinase receptor (Homo sapiens, UniProt Q9UM73); assay: Inhibition of ALK using FL-Peptide 13, 5-FAM-KKSRGDYMTMQIG-CONH2 substrate after 60 mins by mobility shift assay
Target sequence in this assay (Q9UM73 whole entry): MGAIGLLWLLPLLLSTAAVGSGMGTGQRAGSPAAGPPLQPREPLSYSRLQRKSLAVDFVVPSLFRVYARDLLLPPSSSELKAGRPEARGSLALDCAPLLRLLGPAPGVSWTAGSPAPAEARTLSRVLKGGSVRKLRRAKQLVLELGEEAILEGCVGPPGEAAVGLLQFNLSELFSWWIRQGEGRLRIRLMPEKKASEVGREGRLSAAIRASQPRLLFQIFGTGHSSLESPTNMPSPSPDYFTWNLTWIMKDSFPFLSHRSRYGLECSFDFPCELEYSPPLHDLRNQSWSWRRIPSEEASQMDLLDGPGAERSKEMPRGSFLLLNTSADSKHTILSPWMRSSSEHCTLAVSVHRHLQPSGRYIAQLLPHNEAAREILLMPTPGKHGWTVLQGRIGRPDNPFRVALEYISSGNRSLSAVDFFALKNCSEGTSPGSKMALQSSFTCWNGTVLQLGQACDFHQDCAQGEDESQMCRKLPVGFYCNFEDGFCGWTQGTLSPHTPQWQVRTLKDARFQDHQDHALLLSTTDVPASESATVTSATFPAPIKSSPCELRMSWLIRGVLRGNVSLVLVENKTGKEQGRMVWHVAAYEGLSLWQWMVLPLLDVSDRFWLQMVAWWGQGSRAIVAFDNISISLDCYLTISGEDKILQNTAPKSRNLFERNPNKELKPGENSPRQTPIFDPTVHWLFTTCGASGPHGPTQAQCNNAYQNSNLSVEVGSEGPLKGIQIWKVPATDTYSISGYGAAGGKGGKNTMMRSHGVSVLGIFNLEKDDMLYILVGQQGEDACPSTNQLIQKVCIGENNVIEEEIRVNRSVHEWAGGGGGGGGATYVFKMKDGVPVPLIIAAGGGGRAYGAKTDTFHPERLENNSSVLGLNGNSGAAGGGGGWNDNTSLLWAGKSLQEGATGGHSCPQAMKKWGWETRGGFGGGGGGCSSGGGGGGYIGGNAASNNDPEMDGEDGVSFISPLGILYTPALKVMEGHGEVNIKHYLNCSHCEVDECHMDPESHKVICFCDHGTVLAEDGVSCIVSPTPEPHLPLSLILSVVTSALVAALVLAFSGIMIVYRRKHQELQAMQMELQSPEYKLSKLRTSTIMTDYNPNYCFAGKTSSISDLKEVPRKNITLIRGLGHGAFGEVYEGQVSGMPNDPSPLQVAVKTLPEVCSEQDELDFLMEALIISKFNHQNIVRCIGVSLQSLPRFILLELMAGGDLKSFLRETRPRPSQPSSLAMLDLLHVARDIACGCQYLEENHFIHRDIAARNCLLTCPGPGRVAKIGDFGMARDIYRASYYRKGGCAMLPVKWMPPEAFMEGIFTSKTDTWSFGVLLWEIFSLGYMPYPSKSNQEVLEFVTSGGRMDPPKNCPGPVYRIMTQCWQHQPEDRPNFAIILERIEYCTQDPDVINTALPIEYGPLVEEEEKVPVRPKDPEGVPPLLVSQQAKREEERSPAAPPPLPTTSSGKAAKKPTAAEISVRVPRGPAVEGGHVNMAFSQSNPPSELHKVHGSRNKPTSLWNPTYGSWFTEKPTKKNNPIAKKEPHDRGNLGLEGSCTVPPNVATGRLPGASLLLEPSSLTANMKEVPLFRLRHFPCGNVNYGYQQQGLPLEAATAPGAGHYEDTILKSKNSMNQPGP

[2] = target: T1, ALK tyrosine kinase receptor; assay: Inhibition of ALK using FL-Peptide 13, 5-FAM-KKSRGDYMTMQIG-CONH2 substrate at 10 uM after 60 mins by mobility shift assay
Method in brief: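 Recombinant ALK at 42 ng/mL, with 1.5 µM fluorescent peptide substrate and ATP. Buffer: 50 mM Hepes pH 7.4, 10 mM MgCl2, 1 mM DTT, 1% protease and 1% phosphatase inhibitor cocktails, 0.01% Brij-35. Compound was added in 5% DMSO. Incubated 60 min at room temperature, then read by mobility shift.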
Target sequence in this assay (Q9UM73 19-1620 limits assumed): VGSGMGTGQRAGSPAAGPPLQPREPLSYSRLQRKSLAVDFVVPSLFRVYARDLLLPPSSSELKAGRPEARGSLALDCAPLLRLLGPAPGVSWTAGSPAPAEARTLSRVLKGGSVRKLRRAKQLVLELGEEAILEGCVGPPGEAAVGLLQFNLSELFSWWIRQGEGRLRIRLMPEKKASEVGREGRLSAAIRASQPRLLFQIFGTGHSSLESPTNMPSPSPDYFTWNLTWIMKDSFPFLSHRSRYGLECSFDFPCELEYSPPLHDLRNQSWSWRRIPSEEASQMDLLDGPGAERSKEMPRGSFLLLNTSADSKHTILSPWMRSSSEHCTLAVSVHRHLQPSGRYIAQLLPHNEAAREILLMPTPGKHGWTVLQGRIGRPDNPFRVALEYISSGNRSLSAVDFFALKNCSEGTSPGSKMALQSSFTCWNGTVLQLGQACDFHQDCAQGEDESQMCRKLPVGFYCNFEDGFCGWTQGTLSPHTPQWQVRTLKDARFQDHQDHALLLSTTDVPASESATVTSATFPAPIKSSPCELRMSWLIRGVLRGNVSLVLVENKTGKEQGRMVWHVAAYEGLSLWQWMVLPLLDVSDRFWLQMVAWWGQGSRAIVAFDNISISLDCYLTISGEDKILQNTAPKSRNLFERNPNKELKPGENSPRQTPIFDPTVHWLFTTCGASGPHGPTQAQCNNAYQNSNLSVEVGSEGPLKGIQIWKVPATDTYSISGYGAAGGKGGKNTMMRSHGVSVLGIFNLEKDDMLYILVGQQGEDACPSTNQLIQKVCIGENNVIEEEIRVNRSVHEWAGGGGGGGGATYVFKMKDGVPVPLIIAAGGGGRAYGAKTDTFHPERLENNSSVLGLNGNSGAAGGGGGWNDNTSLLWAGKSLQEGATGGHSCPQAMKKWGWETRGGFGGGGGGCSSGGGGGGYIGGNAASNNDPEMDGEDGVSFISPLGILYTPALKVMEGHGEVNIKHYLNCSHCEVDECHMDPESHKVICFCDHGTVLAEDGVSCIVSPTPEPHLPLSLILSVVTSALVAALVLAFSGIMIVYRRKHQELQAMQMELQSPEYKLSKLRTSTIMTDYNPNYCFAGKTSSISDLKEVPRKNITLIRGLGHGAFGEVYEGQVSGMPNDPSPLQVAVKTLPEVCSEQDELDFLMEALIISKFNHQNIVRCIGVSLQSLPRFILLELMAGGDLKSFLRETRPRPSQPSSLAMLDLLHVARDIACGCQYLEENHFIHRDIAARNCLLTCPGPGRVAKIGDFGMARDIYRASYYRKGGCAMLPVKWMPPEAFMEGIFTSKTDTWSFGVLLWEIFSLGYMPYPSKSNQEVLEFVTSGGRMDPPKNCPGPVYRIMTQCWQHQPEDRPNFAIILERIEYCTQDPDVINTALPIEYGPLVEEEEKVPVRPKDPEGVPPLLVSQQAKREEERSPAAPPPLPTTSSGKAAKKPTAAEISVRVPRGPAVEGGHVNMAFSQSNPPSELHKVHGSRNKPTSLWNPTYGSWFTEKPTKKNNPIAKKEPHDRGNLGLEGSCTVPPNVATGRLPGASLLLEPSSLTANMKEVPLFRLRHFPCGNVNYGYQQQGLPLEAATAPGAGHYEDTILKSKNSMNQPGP

[3] = target: Tyrosine-protein kinase SYK (Homo sapiens) (UniProt P43405); assay: Inhibition of SYK at 4 uM by mobility shift assay
Method in brief: (§1)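 Tyrosine kinase panel run by a contract lab. Each enzyme was incubated with 1 mM ATP and 1 µM of its appropriate peptide substrate, and the product was then read by mobility shift.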

[4] = target: Ephrin type-A receptor 2 (Homo sapiens) (UniProt P29317); assay: Inhibition of EPHA2 at 4 uM by mobility shift assay; method in brief: as §1
[5] = target: Tyrosine-protein kinase CSK (Homo sapiens) (UniProt P41240); assay: Inhibition of CSK at 4 uM by mobility shift assay; method in brief: as §1
[6] = target: Tyrosine-protein kinase ABL1 (Homo sapiens) (UniProt P00519); assay: Inhibition of ABL at 4 uM by mobility shift assay; method in brief: as §1
[7] = target: Proto-oncogene tyrosine-protein kinase Src (Homo sapiens) (UniProt P12931); assay: Inhibition of SRC at 4 uM by mobility shift assay; method in brief: as §1
[8] = target: Protein-tyrosine kinase 2-beta (Homo sapiens) (UniProt Q14289); assay: Inhibition of PYK2 at 4 uM by mobility shift assay; method in brief: as §1
[9] = target: Tyrosine-protein kinase Lck (Homo sapiens) (UniProt P06239); assay: Inhibition of LCK at 4 uM by mobility shift assay; method in brief: as §1
[10] = target: Vascular endothelial growth factor receptor 2 (Homo sapiens) (UniProt P35968); assay: Inhibition of KDR at 4 uM by mobility shift assay; method in brief: as §1
[11] = target: Angiopoietin-1 receptor (Homo sapiens) (UniProt Q02763); assay: Inhibition of TIE2 at 4 uM by mobility shift assay; method in brief: as §1
[12] = target: Hepatocyte growth factor receptor (Homo sapiens) (UniProt P08581); assay: Inhibition of MET at 4 uM by mobility shift assay; method in brief: as §1
[13] = target: Tyrosine-protein kinase JAK3 (Homo sapiens) (UniProt P52333); assay: Inhibition of JAK3 at 4 uM by mobility shift assay; method in brief: as §1
[14] = target: Receptor-type tyrosine-protein kinase FLT3 (Homo sapiens) (UniProt P36888); assay: Inhibition of FLT3 at 4 uM by mobility shift assay; method in brief: as §1
[15] = target: Insulin-like growth factor 1 receptor (Homo sapiens) (UniProt P08069); assay: Inhibition of IGF-1R at 4 uM by mobility shift assay; method in brief: as §1
[16] = target: Tyrosine-protein kinase ITK/TSK (Homo sapiens) (UniProt Q08881); assay: Inhibition of ITK at 4 uM by mobility shift assay; method in brief: as §1
Tyrosine-protein kinase ITK/TSK (Homo sapiens), sequence (Q08881 whole entry): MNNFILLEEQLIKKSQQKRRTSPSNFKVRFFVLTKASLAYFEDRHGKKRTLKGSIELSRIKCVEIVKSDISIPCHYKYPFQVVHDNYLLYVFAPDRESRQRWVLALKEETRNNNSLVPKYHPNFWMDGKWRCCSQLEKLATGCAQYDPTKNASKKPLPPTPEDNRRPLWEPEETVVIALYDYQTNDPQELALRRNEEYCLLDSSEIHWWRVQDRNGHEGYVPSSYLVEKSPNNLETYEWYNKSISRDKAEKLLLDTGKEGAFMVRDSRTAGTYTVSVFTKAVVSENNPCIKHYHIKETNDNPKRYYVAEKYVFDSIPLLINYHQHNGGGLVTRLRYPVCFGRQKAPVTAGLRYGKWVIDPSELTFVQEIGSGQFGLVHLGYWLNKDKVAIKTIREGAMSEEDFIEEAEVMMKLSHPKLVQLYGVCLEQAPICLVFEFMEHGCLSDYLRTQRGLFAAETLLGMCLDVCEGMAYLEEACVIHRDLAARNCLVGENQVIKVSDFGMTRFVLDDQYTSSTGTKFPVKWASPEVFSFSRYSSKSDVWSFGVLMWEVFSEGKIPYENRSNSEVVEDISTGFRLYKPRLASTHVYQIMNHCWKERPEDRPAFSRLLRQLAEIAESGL

[17] = target: Epidermal growth factor receptor (Homo sapiens) (UniProt P00533); assay: Inhibition of EGFR at 4 uM by mobility shift assay; method in brief: as §1
[18] = target: Insulin receptor (Homo sapiens) (UniProt P06213); assay: Inhibition of INSR at 4 uM by mobility shift assay; method in brief: as §1
[19] = target: Ephrin type-B receptor 4 (Homo sapiens) (UniProt P54760); assay: Inhibition of EPHB4 at 4 uM by mobility shift assay
[20] = target: Platelet-derived growth factor receptor alpha (Homo sapiens) (UniProt P16234); assay: Inhibition of PDGFRa at 4 uM by mobility shift assay; method in brief: as §1
Platelet-derived growth factor receptor alpha (Homo sapiens), sequence (P16234 whole entry): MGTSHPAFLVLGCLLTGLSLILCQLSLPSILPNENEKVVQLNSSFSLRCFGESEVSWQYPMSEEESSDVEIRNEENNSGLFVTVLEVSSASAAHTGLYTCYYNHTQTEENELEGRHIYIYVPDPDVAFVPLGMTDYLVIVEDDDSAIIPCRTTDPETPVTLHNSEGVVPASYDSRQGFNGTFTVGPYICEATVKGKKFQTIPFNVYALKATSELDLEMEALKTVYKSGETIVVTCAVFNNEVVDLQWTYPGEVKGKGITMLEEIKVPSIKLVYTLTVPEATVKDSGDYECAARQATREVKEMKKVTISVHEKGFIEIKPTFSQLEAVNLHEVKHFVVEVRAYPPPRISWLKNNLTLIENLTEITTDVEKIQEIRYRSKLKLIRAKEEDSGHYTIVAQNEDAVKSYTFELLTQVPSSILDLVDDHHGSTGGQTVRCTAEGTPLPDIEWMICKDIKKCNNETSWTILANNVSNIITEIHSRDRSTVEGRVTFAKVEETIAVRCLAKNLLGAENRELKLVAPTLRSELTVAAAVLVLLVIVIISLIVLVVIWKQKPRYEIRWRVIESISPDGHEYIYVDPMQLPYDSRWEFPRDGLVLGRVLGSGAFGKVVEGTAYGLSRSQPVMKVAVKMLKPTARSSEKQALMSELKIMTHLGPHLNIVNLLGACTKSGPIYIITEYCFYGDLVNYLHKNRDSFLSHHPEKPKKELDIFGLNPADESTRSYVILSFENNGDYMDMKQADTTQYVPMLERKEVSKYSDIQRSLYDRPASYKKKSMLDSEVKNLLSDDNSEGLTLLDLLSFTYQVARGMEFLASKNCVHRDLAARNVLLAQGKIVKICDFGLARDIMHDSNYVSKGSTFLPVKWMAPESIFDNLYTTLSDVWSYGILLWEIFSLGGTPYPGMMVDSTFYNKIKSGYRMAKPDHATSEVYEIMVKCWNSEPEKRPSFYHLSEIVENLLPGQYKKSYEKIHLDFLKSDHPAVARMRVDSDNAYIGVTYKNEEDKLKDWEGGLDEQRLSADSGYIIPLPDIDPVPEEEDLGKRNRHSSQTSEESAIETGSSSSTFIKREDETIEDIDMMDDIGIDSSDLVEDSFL

[21] = Inhibition of NPM1/ALK at 4 uM by mobility shift assay; method in brief: as §1
[22] = target: T1, ALK tyrosine kinase receptor; assay: Inhibition of ALK at 4 uM by mobility shift assay; method in brief: as §1
Target sequence in this assay (Q9UM73 19-1620 limits assumed): as the sequence (Q9UM73 19-1620 limits assumed) above

[23] = target: Fibroblast growth factor receptor 1 (Homo sapiens) (UniProt P11362); assay: Inhibition of FGFR1 at 4 uM by mobility shift assay; method in brief: as §1
[24] = target: T1, ALK tyrosine kinase receptor; assay: Inhibition of EML4-ALK at 4 uM by mobility shift assay; method in brief: as §1
Target sequence in this assay (Q9UM73 19-1620 limits assumed): as above

[25] = target: Tyrosine-protein kinase receptor TYRO3 (Homo sapiens) (UniProt Q06418); assay: Inhibition of TYRO3 at 4 uM by mobility shift assay; method in brief: as §1
[26] = target: High affinity nerve growth factor receptor (Homo sapiens) (UniProt P04629); assay: Inhibition of TRKA at 4 uM by mobility shift assay; method in brief: as §1

With `Cc1cc(-c2cccc(N)c2)c(/C=C2\C(=O)Nc3ccc(N)cc32)[nH]1` the IC50 [1] was 50.8 nM.
`Oc1ccc(C2Oc3cc(O)cc(O)c3CC2O)cc1` (stereo not given) showed an inhibition [2] greater than 50%.
For `O=[N+]([O-])c1ccc2ncnc(Nc3ccc(O)cc3)c2c1`, the IC50 [1] was 8660 nM.
In the case of `Cc1cc(-c2cccc(NCCN)c2)c(/C=C2\C(=O)Nc3ccccc32)[nH]1`, the IC50 [1] is reported as 89.1 nM.
`Cc1cc(-c2ccc(N)cc2)c(/C=C2\C(=O)Nc3ccccc32)[nH]1` showed an IC50 [1] of 368 nM.
With `COc1cc2ncnc(Nc3ccc(O)cc3)c2cc1OC` [WHI-P131] the IC50 [1] was 2400 nM.
`Cn1cc(/C=C2\C(=O)Nc3ccccc32)c2ccccc21` showed an inhibition [2] greater than 50%.
Molecule `Cc1[nH]c(/C=C2\C(=O)Nc3ccccc32)c(C)c1-c1ccc(NCCN)cc1` has an IC50 [1] of 415 nM.
In the case of `O=C1Nc2ccccc2/C1=C/c1c[nH]nc1-c1ccccc1`, the IC50 [1] is reported as 1730 nM.
Molecule `Cc1cc(-c2cccc(N)c2)c(/C=C2\C(=O)Nc3ccccc32)[nH]1` has an inhibition [3] of 58.5%, an inhibition [4] of 4.9% and an inhibition [5] of -6.5%. The inhibition [6] was 5.1%, the IC50 [1] was 61.8 nM and the inhibition [7] was 39%. The inhibition [8] was 86.5%, the inhibition [9] was 69.8% and the inhibition [10] was 81.7%. For the same molecule, the inhibition [11] was 14%, the inhibition [12] was 12.7% and the inhibition [13] was 9%. The inhibition [14] was 98.1%, the inhibition [15] was 91.2% and the inhibition [16] was 34.2%. It also gave an inhibition [17] of -2.3%, an inhibition [18] of 97.2% and an inhibition [19] of 5.1%. For the same molecule, the inhibition [20] was 56.6%, the inhibition [21] was 93.8% and the inhibition [22] was 97.6%. It also gave an inhibition [23] of 62.7%, an inhibition [24] of 98.7% and an inhibition [25] of 100%. The inhibition [26] was 99.4%.
For `O=C(OCc1cc(=O)oc2cc(O)c(O)cc12)c1cc2ccccc2cc1O`, the inhibition [2] was greater than 50%.
For `Cc1ccc(NC2=NC(=O)/C(=C3\C(=O)Nc4ccccc43)S2)cc1`, the IC50 [1] was 3750 nM.
In the case of `COc1cc(N2CCCC2)ccc1/C=C1\C(=O)NC(=O)N(c2cccnc2)C1=O`, the inhibition [2] is reported as greater than 50%.
With `NC(Cc1cc(O)c(O)cc1O)C(O)O` (stereo not given) the inhibition [2] was greater than 50%.
For `O=C1c2c(cc(O)c(O)c2O)CCCC1O` (stereo not given), the inhibition [2] was greater than 50%.
`COc1cc(-c2nc3cc(C)ccn3c2/N=C/c2cc(Cl)ccc2O)ccc1O` gave an IC50 [1] of 2400 nM.
For `Cc1cc(-c2ccc(N)cc2)c(/C=C2\C(=O)Nc3ccc(N)cc32)[nH]1`, the IC50 [1] was 68.3 nM.
Molecule `Oc1ccc(-n2cccc2)cc1C(O)O` has an inhibition [2] greater than 50%.
`Cc1cc(-c2ccc(NCCN)cc2)c(/C=C2\C(=O)Nc3ccccc32)[nH]1` showed an IC50 [1] of 149 nM.
For `Oc1ccccc1-c1nc(Nc2ccc(Cl)cc2)c2ccccc2n1`, the IC50 [1] was 6460 nM.
Work on `Oc1ccc(Nc2nc(-c3ccccc3O)nc3ccccc23)cc1` yielded an IC50 [1] of 4240 nM.
In the case of `CC1CN(Cc2c(-c3cccs3)[nH]c3ncccc23)CC(C)O1` (stereo not given), the IC50 [1] is reported as 9290 nM.
For `Cc1[nH]c(/C=C2\C(=O)Nc3ccccc32)c(C)c1-c1cccc(NCCN)c1`, the IC50 [1] was 604 nM.
With `O=C1Nc2ccccc2/C1=C/c1c[nH]nc1-c1cccs1` the inhibition [2] was greater than 50%.
`Oc1c2ccccc2c2c3c(cccc13)N=N2` showed an inhibition [2] greater than 50%.
Work on `CC(=O)COc1ccc2c(c1)O/C(=C\c1ccc([N+](=O)[O-])cc1)C2=O` yielded an inhibition [2] greater than 50%.
For `Oc1cc(C(O)O)c2cc(Oc3ccc4nc(O)cc(C(O)O)c4c3)ccc2n1`, the inhibition [2] was greater than 50%.
`COc1c(OCCN2CCCCC2)cc(F)c2c(-c3ccc(O)c(Cl)c3)nc3[nH]nc(C)c3c12` showed an IC50 [1] of no more than 99 nM.
For `CCOC(=O)c1ccc(Nc2nc(Nc3ccc(Cl)cc3)c3nccnc3n2)cc1`, the IC50 [1] was 3470 nM.
With `CN(C)S(=O)(=O)c1ccc2c(c1)/C(=C/c1cc3c([nH]1)CCCC3)C(=O)N2` the IC50 [1] was 850 nM.
In the case of `Oc1ccc(Nc2ncnc3ccc(Br)cc23)cc1`, the IC50 [1] is reported as 2850 nM and the inhibition [2] is reported as greater than 50%.
In the case of `CCc1nc(C)c(/C=C2\C(=O)Nc3ccccc32)[nH]1`, the IC50 [1] is reported as 1380 nM.
`COc1cc2c(-c3ccc(O)cc3)nc3[nH]nc(C)c3c2cc1OC` showed an IC50 [1] of no more than 99 nM.
`Cc1[nH]c(/C=C2\C(=O)Nc3ccc(F)cc32)c(C)c1C(=O)O` gave an IC50 [1] of 910 nM.
In the case of `CCc1nc(/C=C2\C(=O)Nc3ccccc32)c[nH]1`, the inhibition [2] is reported as greater than 50%.
